Experimental data from ChEMBL document CHEMBL1141770, “Antineoplastic agents. 515. Synthesis of human cancer cell growth inhibitors derived from 3,4-methylenedioxy-5,4'-dimethoxy-3'-amino-Z-stilbene” (J Nat Prod, 2005).
Values after ≈ are worked out from the molar mass of the structure shown.

Key:
[1] = system: P388; test: Cytotoxicity against mouse P388 cells by sulforhodamine B method; format: functional
Method in brief: (§1)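 Sulforhodamine B assay, with growth inhibition read as reduced formation of cellular protein.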

[2] = system: BXPC-3; test: Growth inhibition of human BxPC3 cells by sulforhodamine B method; format: functional; method in brief: as §1
[3] = system: SF-295; test: Growth inhibition of human SF295 cells by sulforhodamine B method; format: functional; method in brief: as §1
[4] = system: NCI-H460; test: Growth inhibition of human NCI-H460 cells by sulforhodamine B method; format: functional; method in brief: as §1
[5] = system: DU-145; test: Growth inhibition of human DU145 cells by sulforhodamine B method; format: functional; method in brief: as §1
[6] = Inhibition of bovine brain tubulin assembly; parameters: species or system Bos taurus
Method in brief: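 Bovine brain tubulin at 1.0 mg/mL (10 µM) assembled with varying inhibitor concentrations. IC50 reported in µM ± SD.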

[7] = organism: Bos taurus; test: Displacement of [3H]colchicine from bovine tubulin at 50 uM
Method in brief: (§2)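 Bovine brain tubulin at 0.1 mg/mL (1.0 µM) incubated with 5.0 µM [3H]colchicine and inhibitor at the stated concentration. Read-out is inhibition of radiolabel binding to tubulin, in % ± SD.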

[8] = organism: Bos taurus; test: Displacement of [3H]vinblastine from bovine tubulin at 10 uM
Method in brief: (§3)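 Bovine brain tubulin at 0.5 mg/mL (5.0 µM) with 5 µM [3H]vinblastine and inhibitor as stated, in 0.5 mM MgCl2, 0.1 M MES pH 6.9 and 4% (v/v) DMSO. Incubated 30 min at 20–22 °C. Bound label separated by centrifugal gel filtration on syringe columns at 2,000 rpm; result is % inhibition ± SD.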

[9] = organism: Bos taurus; test: Displacement of [3H]vinblastine from bovine tubulin at 80 uM; method in brief: as §3
[10] = system: MCF7; test: Growth inhibition of human MCF7 after 48 hrs by sulforhodamine B method; format: functional, cell-based; details: MCF7, 48 h; method in brief: as §1
[11] = system: MCF7; test: Increase in mitotic index in human MCF7 cells at 10 times the IC50 concentration after 16 hrs; format: functional
Method in brief: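 MCF-7 cells grown with drug for 16 h, then DNA stain added. Result is the percentage of cells in mitosis.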

[12] = organism: Bos taurus; test: Displacement of [3H]colchicine from bovine tubulin at 2 uM; method in brief: as §2
[13] = system: Cryptococcus neoformans; test: Antimicrobial activity against Cryptococcus neoformans ATCC 90112 by broth microdilution assay; format: functional
Method in brief: (§4)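 Broth microdilution following NCCLS standards: M7-A5 for aerobic bacteria and M27-A2 for yeasts. Each assay was repeated at least twice on separate days.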

[14] = system: Neisseria gonorrhoeae; test: Antimicrobial activity against Neisseria gonorrhoeae ATCC 49226 by broth microdilution assay; format: functional
Method in brief: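 Screened by broth microdilution following NCCLS guidelines for bacteria grown aerobically. Each assay was repeated at least twice, on separate days.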

[15] = system: Streptococcus pneumoniae; test: Antimicrobial activity against Streptococcus pneumoniae ATCC 6303 by broth microdilution assay; format: functional; method in brief: as §4
[16] = system: Enterococcus faecalis; test: Antimicrobial activity against Enterococcus faecalis ATCC 29212 by broth microdilution assay; format: functional; method in brief: as §4
[17] = Solubility in water; format: physicochemical

Structure (SMILES)	GI50 [1] [µg/mL]	GI50 [2] [µg/mL]	GI50 [3] [µg/mL]	GI50 [4] [µg/mL]	GI50 [5] [µg/mL]	GI50 [10] [µg/mL]	other results
CC[C@H](C)[C@@H]([C@@H](CC(=O)N1CCC[C@H]1[C@H](OC)[C@@H](C)C(=O)Nc1cc(/C=C\c2cc(OC)c3c(c2)OCO3)ccc1OC)OC)N(C)C(=O)[C@@H](NC(=O)[C@H](C(C)C)N(C)C)C(C)C	< 0.01	0.048 (≈ 0.0545 µM)	0.0031 (≈ 0.00352 µM)	0.025 (≈ 0.0284 µM)	0.02 (≈ 0.0227 µM)	0.032 (≈ 0.0364 µM)	IC50 [6]: 1300 nM; Activity [7]: 30%; Activity [8]: 48%; Activity [9]: 87%; Activity [11]: 57%
COc1ccc(/C=C\c2cc(OC)c3c(c2)OCO3)cc1NC(=O)[C@H](Cc1ccc(OP(=O)(OCc2ccccc2)OCc2ccccc2)cc1)NP(=O)(OCc1ccccc1)OCc1ccccc1	10 (≈ 10.2 µM)	–	–	–	–	–	–
COc1ccc(/C=C\c2cc(OC)c3c(c2)OCO3)cc1N	–	–	–	–	–	–	Activity [12]: 85%; Activity [8]: 0%; Activity [9]: 0%
COc1ccc(/C=C\c2cc(OC)c3c(c2)OCO3)cc1NC(=O)[C@H](CC(=O)OC(C)(C)C)NC(=O)OC(C)(C)C	0.385 (≈ 0.675 µM)	3.4 (≈ 5.96 µM)	2.4 (≈ 4.21 µM)	1.7 (≈ 2.98 µM)	2.3 (≈ 4.03 µM)	3 (≈ 5.26 µM)	–
COc1ccc(/C=C\c2cc(OC)c3c(c2)OCO3)cc1NC(=O)[C@H](C)[C@@H](OC)[C@@H]1CCCN1.O=C(O)C(F)(F)F	0.0263	0.23	0.054	0.062	0.26	0.07	MIC [13]: 64 µg/mL; MIC [14]: 16 µg/mL; MIC [15]: 8 µg/mL; MIC [16]: 32 µg/mL
COc1ccc(/C=C\c2cc(OC)c3c(c2)OCO3)cc1NC(=O)[C@@H](N)Cc1ccc(OP(=O)(O)O)cc1	> 10	> 1	> 1	> 1	> 1	> 1	MIC [14]: 0.125 µg/mL (≈ 0.23 µM); MIC [16]: 16 µg/mL (≈ 29.5 µM)
COc1ccc(/C=C\c2cc(OC)c3c(c2)OCO3)cc1NC(=O)[C@H](C)[C@@H](OC)[C@@H]1CCCN1C(=O)OC(C)(C)C	0.225 (≈ 0.396 µM)	0.58 (≈ 1.02 µM)	0.53 (≈ 0.932 µM)	0.75 (≈ 1.32 µM)	1.9 (≈ 3.34 µM)	0.38 (≈ 0.668 µM)	MIC [13]: 64 µg/mL (≈ 113 µM)
COc1ccc(/C=C\c2cc(OC)c3c(c2)OCO3)cc1NC(=O)[C@@H](N)Cc1ccc(O)cc1.Cl	0.0329	0.064	0.064	0.096	0.08	0.041	solubility [17]: < 100 µg/mL
COc1ccc(/C=C\c2cc(OC)c3c(c2)OCO3)cc1NC(=O)[C@H](Cc1ccc(OP(=O)(OCc2ccccc2)OCc2ccccc2)cc1)NC(=O)OCc1ccccc1	0.133 (≈ 0.155 µM)	> 10	> 10	> 10	> 10	> 10	MIC [16]: 64 µg/mL (≈ 74.7 µM)
CC[C@H](C)[C@@H]([C@@H](CC(=O)N1CCC[C@H]1[C@H](OC)[C@@H](C)C(=O)N[C@@H](Cc1ccccc1)c1nccs1)OC)N(C)C(=O)[C@@H](NC(=O)[C@H](C(C)C)N(C)C)C(C)C [DOLASTATIN-10]	–	–	–	–	–	–	Activity [8]: 96%
CC[C@H](C)[C@@H]([C@@H](CC(=O)N1CCC[C@H]1[C@H](OC)[C@@H](C)C(=O)O)OC)N(C)C(=O)[C@@H](NC(=O)[C@H](C(C)C)N(C)C)C(C)C	–	–	–	–	–	–	Activity [7]: 5.2%; Activity [9]: 87%
COc1ccc(/C=C\c2cc(OC)c3c(c2)OCO3)cc1NC(=O)[C@H](Cc1ccc(OC(C)(C)C)cc1)NC(=O)OCc1ccccc1	0.38 (≈ 0.582 µM)	0.049 (≈ 0.0751 µM)	0.44 (≈ 0.674 µM)	0.41 (≈ 0.628 µM)	0.39 (≈ 0.597 µM)	0.36 (≈ 0.552 µM)	–
COc1ccc(/C=C\c2cc(OC)c(OC)c(OC)c2)cc1O [COMBRETASTATIN A4]	–	–	–	–	–	–	Activity [12]: 98%; Activity [8]: 0%; Activity [9]: 0%
COc1ccc(/C=C\c2cc(OC)c3c(c2)OCO3)cc1NC(=O)[C@@H](N)CC(=O)[O-].[Na+]	0.361	0.38	0.25	0.3	0.33	0.51	solubility [17]: < 100 µg/mL
COc1ccc(/C=C\c2cc(OC)c3c(c2)OCO3)cc1NC(=O)[C@H](Cc1ccc(OP(=O)([O-])O)cc1)NP(=O)(O)O.[Na+]	0.27	18.6	> 1	> 1	> 1	1.3	MIC [14]: 4 µg/mL
